49 variants from the RNAGym collection of RNA variant scans (doi:10.1002/anie.201605470) can be followed below.

To fix the notation:
B1: Osa-1-4 twister ribozyme (parent)
chain: CCGCCUAACACUGCCAAUGCCGGUCCCAAGCCCGGAUAAAAGUGGAGGGGGCGG

Variants of B1 are the subject of this data set. The experiment in a line: self-cleavage, relative activity (ratio to wild type); higher = more cleavage; co-transcriptional. The gist of the method:
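In vitro transcription at 37 °C for 2 h allowed the twister ribozyme to cleave itself as it was made. Its 54-nucleotide Oryza sativa template had been synthesised with 97 % wild-type base and 1 % of each other base at the 48 positions downstream of the cleavage site. A template-switching oligonucleotide was used for reverse transcription, followed by PCR amplification and deep sequencing. Whether reads carried upstream sequence set the cleavage status, and relative activity is the fraction cleaved normalised to wild type.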
CCGCCUAACACUGCCAAUGCCGGUCCCAAGCCCGGAUAAAAGUGGGGGGGGCGG: the self-cleavage was determined as 0.08.
For CCGCCUAACACUGCCAAUGCCGGUCCCAAGCCCGGAUAAAAGUGGCGAGGGCGG the value was 0.04.
As to CCGCCUAACACUGCCAAUGCCGGUCCCAAGCCCGGAUAAAAGUGGCGCGGGCGG, the self-cleavage was found to be 0.03.
With CCGCCUAACACUGCCAAUGCCGGUCCCAAGCCCGGAUAAAAGUGGCGUGGGCGG, the self-cleavage turned out to be 0.02.
With CCGCCUAACACUGCCAAUGCCGGUCCCAAGCCCGGAUAAAAAUGGCGGGGGCGG the figure was 0.04; with CCGCCUAACACUGCCAAUGCCGGUCCCAAGCCCGGAUAAAAUUGGCGGGGGCGG, 0.02; with CCGCCUAACACUGCCAAUGCCGGUCCCAAGCCCGGAUAAAACUGGCGGGGGCGG, 0.04.
For CCGCCUAAAACUGCCAAUGCCGGUCCCAAGCCCGGAUAAAAGUGGGGGGGGCGG the value was 0.03; for CCGCCUAAUACUGCCAAUGCCGGUCCCAAGCCCGGAUAAAAGUGGGGGGGGCGG, 0.03; for CCGCCUAAGACUGCCAAUGCCGGUCCCAAGCCCGGAUAAAAGUGGGGGGGGCGG, 0.07.
With CCGCCUAACAUUGCCAAUGCCGGUCCCAAGCCCGGAUAAAAGUGGGGGGGGCGG, the self-cleavage came out at 0.06.
On to CCGCCUAACAAUGCCAAUGCCGGUCCCAAGCCCGGAUAAAAGUGGGGGGGGCGG, for which the self-cleavage is 0.06.
With CCGCCUAACAGUGCCAAUGCCGGUCCCAAGCCCGGAUAAAAGUGGGGGGGGCGG the figure was 0.04; with CCGCCUAACACUGCCAAUGCCGGUCCCAAGCCCGGAUAAAAGUGGCGGGUGCGG, 0.09; with CCGCCUAACACUGCCAAUGCCGGUCCCAAGCCCGGAUAAAAGUGGCGGGAGCGG, 0.1.
With CCGCCUAACACUGCCAAUGCCGGUCCCAAGCCCGGAUAAAAGUGGCGGGCGCGG the figure was 0.08; with CCGCCUAACACUGCCAAUGACGGUCCCAAGCCCGGAUAAAAGUGGGGGGGGCGG, 0.09; with CCGCCUAACACUGCCAAUGUCGGUCCCAAGCCCGGAUAAAAGUGGGGGGGGCGG, 0.07.
With CCGCCUAACACUGCCAAUGGCGGUCCCAAGCCCGGAUAAAAGUGGGGGGGGCGG the figure was 0.04; with CCGCCUAACACUGCCAAUGCCGGUCCCAAGCCCGGAAAAAAGUGGCGGGGGCGG, 0.05.
Regarding CCGCCUAACACUGCCAAUGCCGGUCCCAAGCCCGGAGAAAAGUGGCGGGGGCGG, the self-cleavage came to 0.09.
As for CCGCCUAACACUGCCAAUGCCGGUCCCAAGCCCGGACAAAAGUGGCGGGGGCGG, the self-cleavage came out at 0.07.
As for CCGCCUAACACUGCCAAUGCCGUUCCCAAGCCCGGAUAAAAGUGGCGGGGGCGG, the self-cleavage is 0.03.
For CCGCCUAACACUGCCAAUGCCGCUCCCAAGCCCGGAUAAAAGUGGCGGGGGCGG the value was 0.02; for CCGCCUAACACUGCCAAUGCCGAUCCCAAGCCCGGAUAAAAGUGGCGGGGGCGG, 0.04.
For CCGCCUAACACUGCCAAUGCCGGUCCCAAGCCCGGAUAAAAGUGACGGGGGCGG the value was 0.05; for CCGCCUAACACUGCCAAUGCCGGUCCCAAGCCCGGAUAAAAGUGCCGGGGGCGG, 0.03; for CCGCCUAACACUGCCAAUGCCGGUCCCAAGCCCGGAUAAAAGUGUCGGGGGCGG, 0.02.
With CCGCCUUACACUGCCAAUGCCGGUCCCAAGCCCGGAUAAAAGUGGGGGGGGCGG the figure was 0.01; with CCGCCUGACACUGCCAAUGCCGGUCCCAAGCCCGGAUAAAAGUGGGGGGGGCGG, 0.05; with CCGCCUCACACUGCCAAUGCCGGUCCCAAGCCCGGAUAAAAGUGGGGGGGGCGG, 0.02.
In the case of CCGCCUAACACUGCCAAUGCCGGUCCCAAGUCCGGAUAAAAGUGGGGGGGGCGG, the self-cleavage was determined as 0.05.
With CCGCCUAACACUGCCAAUGCCGGUCCCAAGACCGGAUAAAAGUGGGGGGGGCGG the figure was 0.01; with CCGCCUAACACUGCCAAUGCCGGUCCCAAGGCCGGAUAAAAGUGGGGGGGGCGG, 0.03.
For CCGCCUAUCACUGCCAAUGCCGGUCCCAAGCCCGGAUAAAAGUGGGGGGGGCGG the value was 0.03; for CCGCCUACCACUGCCAAUGCCGGUCCCAAGCCCGGAUAAAAGUGGGGGGGGCGG, 0.03.
With CCGCCUAGCACUGCCAAUGCCGGUCCCAAGCCCGGAUAAAAGUGGGGGGGGCGG, the self-cleavage was 0.04.
For CCGCCUAACACUGCCAACGCCGGUCCCAAGCCCGGAUAAAAGUGGCGGGGGCGG the value was 0.06; for CCGCCUAACACUGCCAAGGCCGGUCCCAAGCCCGGAUAAAAGUGGCGGGGGCGG, 0.14.
With CCGCCUAACACUGCCAAAGCCGGUCCCAAGCCCGGAUAAAAGUGGCGGGGGCGG the figure was 0.06.
In the case of CCGCCUAACACUGCCAAUGCCGGUCCCAAGCCCGGAUAAAAGUGGCGGGGGCGA, the self-cleavage was 0.09.
For CCGCCUAACACUGCCAAUGCCGGUCCCAAGCCCGGAUAAAAGUGGCGGGGGCGU the value was 0.19.
For CCGCCUAACACUGCCAAUGCCGGUCCCAAGCCCGGAUAAAAGUGGCGGGGGCGC the value was 0.08; for CCGCCUAACACUGCCAAUGCCGGUCCCAAGCCCGAAUAAAAGUGGCGGGGGCGG, 0.06.
With CCGCCUAACACUGCCAAUGCCGGUCCCAAGCCCGUAUAAAAGUGGCGGGGGCGG the figure was 0.05; with CCGCCUAACACUGCCAAUGCCGGUCCCAAGCCCGCAUAAAAGUGGCGGGGGCGG, 0.04; with CCGCCUAACACUGUCAAUGCCGGUCCCAAGCCCGGAUAAAAGUGGGGGGGGCGG, 0.03.
Regarding CCGCCUAACACUGGCAAUGCCGGUCCCAAGCCCGGAUAAAAGUGGGGGGGGCGG, the self-cleavage amounted to 0.04.
For CCGCCUAACACUGACAAUGCCGGUCCCAAGCCCGGAUAAAAGUGGGGGGGGCGG the value was 0.03.
